# ChEMBL document CHEMBL1152173, “Synthesis and in vitro evaluation of the antifungal activities of dihydropyrimidinones” (2008)
# Calls of active or inactive are those of the source. The calls are words filed in the database; no cut-off is given here.
# Tests used:
# [1] = system: Trichoderma hamatum; experiment: Antifungal activity against Trichoderma hamatum assessed as radial growth at 3% after 72 hrs by poison food technique of Flack relative to control; assay type: functional
# [2] = system: Aspergillus niger; experiment: Antifungal activity against Aspergillus niger assessed as radial growth at 0.5% after 72 hrs by poison food technique of Flack relative to control; assay type: functional
# [3] = system: Trichoderma hamatum; experiment: Antifungal activity against Trichoderma hamatum assessed as radial growth at 0.5% after 48 hrs by poison food technique of Flack relative to control; assay type: functional
# [4] = system: Trichoderma koningii; experiment: Antifungal activity against Trichoderma koningii assessed as radial growth at 1% after 24 hrs by poison food technique of Flack relative to control; assay type: functional
# Method in brief: (§1)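 Acetone stock added to molten sterilized PDA to final 0.5–7%, plated in 90 mm dishes with compound-free plates as control. Each plate was inoculated with a 9 mm disc from a 4-day-old culture, incubated at 25 ± 1 °C, and colony diameter measured at 24 h intervals. % inhibition = (control − treatment)/control × 100; three replicates averaged.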
# [5] = system: Trichoderma koningii; experiment: Antifungal activity against Trichoderma koningii assessed as radial growth at 3% after 72 hrs by poison food technique of Flack relative to control; assay type: functional; method in brief: as §1
# [6] = system: Trichoderma koningii; experiment: Antifungal activity against Trichoderma koningii assessed as radial growth at 0.5% after 48 hrs by poison food technique of Flack relative to control; assay type: functional; method in brief: as §1
# [7] = system: Trichoderma hamatum; experiment: Antifungal activity against Trichoderma hamatum assessed as radial growth at 7% after 48 hrs by poison food technique of Flack relative to control; assay type: functional; method in brief: as §1
# [8] = system: Trichoderma hamatum; experiment: Antifungal activity against Trichoderma hamatum assessed as radial growth at 7% after 24 hrs by poison food technique of Flack relative to control; assay type: functional; method in brief: as §1
# [9] = system: Aspergillus niger; experiment: Antifungal activity against Aspergillus niger assessed as radial growth at 1% after 72 hrs by poison food technique of Flack relative to control; assay type: functional
# [10] = system: Trichoderma hamatum; experiment: Antifungal activity against Trichoderma hamatum assessed as radial growth at 1% after 24 hrs by poison food technique of Flack relative to control; assay type: functional
# [11] = system: Aspergillus niger; experiment: Antifungal activity against Aspergillus niger assessed as radial growth at 7% after 24 hrs by poison food technique of Flack relative to control; assay type: functional
# [12] = system: Aspergillus niger; experiment: Antifungal activity against Aspergillus niger assessed as radial growth at 7% after 72 hrs by poison food technique of Flack relative to control; assay type: functional
# [13] = system: Trichoderma koningii; experiment: Antifungal activity against Trichoderma koningii assessed as radial growth at 5% after 72 hrs by poison food technique of Flack relative to control; assay type: functional; method in brief: as §1
# [14] = system: Trichoderma hamatum; experiment: Antifungal activity against Trichoderma hamatum assessed as radial growth at 1% after 72 hrs by poison food technique of Flack relative to control; assay type: functional
# [15] = system: Aspergillus niger; experiment: Antifungal activity against Aspergillus niger assessed as radial growth at 0.5% after 24 hrs by poison food technique of Flack relative to control; assay type: functional
# [16] = system: Trichoderma koningii; experiment: Antifungal activity against Trichoderma koningii assessed as radial growth at 0.5% after 24 hrs by poison food technique of Flack relative to control; assay type: functional; method in brief: as §1
# [17] = system: Trichoderma hamatum; experiment: Antifungal activity against Trichoderma hamatum assessed as radial growth at 1% after 48 hrs by poison food technique of Flack relative to control; assay type: functional
# [18] = system: Trichoderma koningii; experiment: Antifungal activity against Trichoderma koningii assessed as radial growth at 3% after 24 hrs by poison food technique of Flack relative to control; assay type: functional; method in brief: as §1
# [19] = system: Trichoderma hamatum; experiment: Antifungal activity against Trichoderma hamatum assessed as radial growth at 3% after 48 hrs by poison food technique of Flack relative to control; assay type: functional
# [20] = system: Aspergillus niger; experiment: Antifungal activity against Aspergillus niger assessed as radial growth at 1% after 48 hrs by poison food technique of Flack relative to control; assay type: functional
# [21] = system: Trichoderma koningii; experiment: Antifungal activity against Trichoderma koningii assessed as radial growth at 7% after 24 hrs by poison food technique of Flack relative to control; assay type: functional; method in brief: as §1
# [22] = system: Trichoderma hamatum; experiment: Antifungal activity against Trichoderma hamatum assessed as radial growth at 5% after 72 hrs by poison food technique of Flack relative to control; assay type: functional; method in brief: as §1
# [23] = system: Aspergillus niger; experiment: Antifungal activity against Aspergillus niger; assay type: functional
# [24] = system: Trichoderma koningii; experiment: Antifungal activity against Trichoderma koningii assessed as radial growth at 5% after 24 hrs by poison food technique of Flack relative to control; assay type: functional; method in brief: as §1
# [25] = system: Trichoderma koningii; experiment: Antifungal activity against Trichoderma koningii assessed as radial growth at 7% after 48 hrs by poison food technique of Flack relative to control; assay type: functional; method in brief: as §1
# [26] = system: Trichoderma koningii; experiment: Antifungal activity against Trichoderma koningii assessed as radial growth at 1% after 48 hrs by poison food technique of Flack relative to control; assay type: functional; method in brief: as §1
# [27] = system: Aspergillus niger; experiment: Antifungal activity against Aspergillus niger assessed as radial growth at 0.5% after 48 hrs by poison food technique of Flack relative to control; assay type: functional
# [28] = system: Trichoderma koningii; experiment: Antifungal activity against Trichoderma koningii; assay type: functional
# [29] = system: Aspergillus niger; experiment: Antifungal activity against Aspergillus niger assessed as radial growth at 3% after 48 hrs by poison food technique of Flack relative to control; assay type: functional
# [30] = system: Trichoderma hamatum; experiment: Antifungal activity against Trichoderma hamatum assessed as radial growth at 0.5% after 72 hrs by poison food technique of Flack relative to control; assay type: functional
# [31] = system: Aspergillus niger; experiment: Antifungal activity against Aspergillus niger assessed as radial growth at 3% after 72 hrs by poison food technique of Flack relative to control; assay type: functional
# [32] = system: Aspergillus niger; experiment: Antifungal activity against Aspergillus niger assessed as radial growth at 5% after 72 hrs by poison food technique of Flack relative to control; assay type: functional
# [33] = system: Trichoderma koningii; experiment: Antifungal activity against Trichoderma koningii assessed as radial growth at 1% after 72 hrs by poison food technique of Flack relative to control; assay type: functional; method in brief: as §1
# [34] = system: Aspergillus niger; experiment: Antifungal activity against Aspergillus niger assessed as radial growth at 5% after 48 hrs by poison food technique of Flack relative to control; assay type: functional
# [35] = system: Aspergillus niger; experiment: Antifungal activity against Aspergillus niger assessed as radial growth at 5% after 24 hrs by poison food technique of Flack relative to control; assay type: functional
# [36] = system: Trichoderma koningii; experiment: Antifungal activity against Trichoderma koningii assessed as radial growth at 3% after 48 hrs by poison food technique of Flack relative to control; assay type: functional; method in brief: as §1
# [37] = system: Trichoderma hamatum; experiment: Antifungal activity against Trichoderma hamatum assessed as radial growth at 3% after 24 hrs by poison food technique of Flack relative to control; assay type: functional
# [38] = system: Aspergillus niger; experiment: Antifungal activity against Aspergillus niger assessed as radial growth at 1% after 24 hrs by poison food technique of Flack relative to control; assay type: functional
# [39] = system: Trichoderma koningii; experiment: Antifungal activity against Trichoderma koningii assessed as radial growth at 5% after 48 hrs by poison food technique of Flack relative to control; assay type: functional; method in brief: as §1
# [40] = system: Trichoderma hamatum; experiment: Antifungal activity against Trichoderma hamatum assessed as radial growth at 7% after 24 hrs by poison food technique of Flack; assay type: functional, organism-based
# Method in brief: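 Poisoned-food method: acetone stock mixed into molten sterilized potato dextrose agar to final 0.5, 1, 3, 5 or 7%, poured into 90 mm plates. Plates were inoculated with a 9 mm mycelial disc from a 4-day-old pure culture and incubated at 25 ± 1 °C. Colony diameter (mm) was read every 24 h; mean of three replicates.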
# [41] = system: Trichoderma hamatum; experiment: Antifungal activity against Trichoderma hamatum assessed as radial growth at 5% after 24 hrs by poison food technique of Flack relative to control; assay type: functional; method in brief: as §1
# [42] = system: Trichoderma koningii; experiment: Antifungal activity against Trichoderma koningii assessed as radial growth at 7% after 72 hrs by poison food technique of Flack relative to control; assay type: functional; method in brief: as §1
# [43] = system: Trichoderma hamatum; experiment: Antifungal activity against Trichoderma hamatum assessed as radial growth at 7% after 72 hrs by poison food technique of Flack relative to control; assay type: functional; method in brief: as §1
# [44] = system: Aspergillus niger; experiment: Antifungal activity against Aspergillus niger assessed as radial growth at 7% after 48 hrs by poison food technique of Flack relative to control; assay type: functional
smiles,measurement,setting,value
CCOC(=O)C1=C(C)NC(=S)NC1c1ccc(N(C)C)cc1 (stereo not drawn),inhibition (INH),[1],40.39%
same,inhibition (INH),[2],0%
same,inhibition (INH),[3],5.25%
same,inhibition (INH),[4],3.84%
same,inhibition (INH),[5],15.77%
same,inhibition (INH),[6],0%
same,inhibition (INH),[7],100%
same,inhibition (INH),[8],100%
same,inhibition (INH),[9],0%
same,inhibition (INH),[10],21.42%
same,inhibition (INH),[11],100%
same,inhibition (INH),[12],100%
same,inhibition (INH),[13],88.29%
same,inhibition (INH),[14],13.9%
same,inhibition (INH),[15],0%
same,inhibition (INH),[16],0%
same,inhibition (INH),[17],12.4%
same,inhibition (INH),[18],41.69%
same,inhibition (INH),[19],74.44%
same,inhibition (INH),[20],0%
same,inhibition (INH),[21],100%
same,inhibition (INH),[22],96.68%
same,MIC,[23],0.35 µg/mL
same,inhibition (INH),[24],92.3%
same,inhibition (INH),[25],95.31%
same,inhibition (INH),[26],0%
same,inhibition (INH),[27],0%
same,MIC,[28],0.025 µg/mL
same,inhibition (INH),[29],40%
same,inhibition (INH),[30],8.39%
same,inhibition (INH),[31],51.98%
same,inhibition (INH),[32],78.39%
same,inhibition (INH),[33],0%
same,inhibition (INH),[34],100%
same,inhibition (INH),[35],100%
same,inhibition (INH),[36],18.75%
same,inhibition (INH),[37],75%
same,inhibition (INH),[38],13.6%
same,inhibition (INH),[39],86.21%
same,Activity,[40],Active
same,inhibition (INH),[41],100%
same,inhibition (INH),[42],91.1%
same,inhibition (INH),[43],97.57%
same,inhibition (INH),[44],100%
CCOC(=O)C1=C(C)NC(=S)NC1c1ccccc1O (stereo not drawn),inhibition (INH),[1],76.44%
same,inhibition (INH),[2],0%
same,inhibition (INH),[3],6.18%
same,inhibition (INH),[4],12.35%
same,inhibition (INH),[5],32.71%
same,inhibition (INH),[6],0%
same,inhibition (INH),[7],100%
same,inhibition (INH),[8],100%
same,inhibition (INH),[9],0%
same,inhibition (INH),[10],49.73%
same,inhibition (INH),[11],62.46%
same,inhibition (INH),[12],36.14%
same,inhibition (INH),[13],88.33%
same,inhibition (INH),[14],38.22%
same,inhibition (INH),[15],0%
same,inhibition (INH),[16],0%
same,inhibition (INH),[17],51.46%
same,inhibition (INH),[18],50.39%
same,inhibition (INH),[19],80.94%
same,inhibition (INH),[20],0%
same,inhibition (INH),[21],100%
same,inhibition (INH),[22],97.52%
same,MIC,[23],0.025 µg/mL
same,inhibition (INH),[24],100%
same,inhibition (INH),[25],93.75%
same,inhibition (INH),[26],0%
same,inhibition (INH),[27],0%
same,MIC,[28],0.025 µg/mL
same,inhibition (INH),[29],38.16%
same,inhibition (INH),[30],0%
same,inhibition (INH),[31],23.37%
same,inhibition (INH),[32],31.92%
same,inhibition (INH),[33],14.37%
same,inhibition (INH),[34],50%
same,inhibition (INH),[35],62.46%
same,inhibition (INH),[36],4.18%
same,inhibition (INH),[37],81.13%
same,inhibition (INH),[38],20.12%
same,inhibition (INH),[39],91.4%
same,Activity,[40],Active
same,inhibition (INH),[41],100%
same,inhibition (INH),[42],91.05%
same,inhibition (INH),[43],98.35%
same,inhibition (INH),[44],61.83%
